Data taken from ChEMBL document CHEMBL5620421, “2,6-Disubstituted 7-(naphthalen-2-ylmethyl)-7H-purines as a new class of potent antitubercular agents inhibiting DprE1” (Eur J Med Chem, 2023).
Values after ≈ are worked out from the molar mass of the structure shown. Active and inactive are the calls of the source. No cut-off for these calls is given here.

How the values were obtained:
[1] = tested on: Mycobacterium tuberculosis; assay: Antimycobacterial activity against XDR clinical isolate Mycobacterium tuberculosis 9449/2007 assessed as inhibition of mycobacterial growth measured after 14 to 21 days of incubation by Sulas semisynthetic medium based assay; type: functional; details: time 14-21 day
How it was run: (§1)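 Clinical MDR/XDR M. tuberculosis isolates were tested by the Sula's semisynthetic medium micromethod. Compounds in DMSO at 1000 to 0.5 μmol/L, in twofold-type steps. Incubation at 37 °C, read at 14 and 21 days. MIC99 is the lowest concentration inhibiting >99% of growth. Drug resistance or susceptibility of each isolate is to amikacin, clofazimine, gentamicin, ofloxacin, streptomycin and the others listed.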

[2] = tested on: Mycobacterium tuberculosis; assay: Antitubercular activity against Mycobacterium tuberculosis CNCTC My 331/88 (H37Rv) assessed as inhibition of bacterial growth measured after 21 days of incubation by Sulas semisynthetic medium based assay; type: functional; details: 504 h, time 21 day
How it was run: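 Micromethod MIC in Sula's semisynthetic medium. MIC is the lowest concentration inhibiting >99% of the mycobacterial population. Isoniazid was the standard drug.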

[3] = tested on: Mycobacterium tuberculosis; assay: Antimycobacterial activity against MDR clinical isolate Mycobacterium tuberculosis 9449/2007 assessed as inhibition of mycobacterial growth measured after 14 to 21 days of incubation by Sulas semisynthetic medium based assay; type: functional; details: time 14-21 day; how it was run: as §1
[4] = tested on: Staphylococcus epidermidis; assay: Antibacterial activity against Staphylococcus epidermidis C1936 assessed as inhibition of bacterial growth incubated for 24 to 48 hrs by microdilution broth method; type: functional, organism-based; details: time 24-48 hrs
How it was run: (§2)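 Clinical isolates kept at –70 °C and subcultured twice on Mueller-Hinton agar, using the second subculture. Broth microdilution in Mueller-Hinton broth at pH 7.4 with two-fold serial compound dilutions and DMSO ≤1% final. Inoculum was 10 μL of a 1.5 × 10⁸ CFU/mL suspension. Incubated at 36 °C ± 1 °C and read at 24 h and 48 h. MIC taken as 95% growth inhibition.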

[5] = Intrinsic clearance in human liver microsomes at 3 uM incubated for 5 to 45 min in presence of NADPH by LC-MS analysis; type: ADME, Microsome; details: time 5-45 min, read-out: CLH
Staphylococcus aureus [6] = assay: Antibacterial activity against methicilin-resistant Staphylococcus aureus C1923 assessed as inhibition of bacterial growth at 125 uM incubated for 24 to 48 hrs by microdilution broth method; type: functional, organism-based; details: time 24-48 hrs
[7] = Half life in human liver microsomes at 3 uM incubated for 5 to 45 min in presence of NADPH by LC-MS analysis; type: ADME, Microsome; details: time 5-45 min
Staphylococcus aureus [8] = assay: Antibacterial activity against Staphylococcus aureus C1947 assessed as inhibition of bacterial growth incubated for 24 to 48 hrs by microdilution broth method; type: functional, organism-based; details: time 24-48 hrs; how it was run: as §2
Staphylococcus aureus [9] = assay: Antibacterial activity against Staphylococcus aureus C1947 assessed as inhibition of bacterial growth at 125 uM incubated for 24 to 48 hrs by microdilution broth method; type: functional, organism-based; details: time 24-48 hrs
Mycobacterium kansasii = assay: Antitubercular activity against Mycobacterium kansasii CNCTC My 235/80 assessed as inhibition of bacterial growth measured after 21 days of incubation by Sulas semisynthetic medium based assay; type: functional; details: CNCTC My 235/80, 504 h, time 21 day
How it was run: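 Micromethod in Sula's semisynthetic medium. MIC is the lowest concentration inhibiting >99% of the mycobacterial population. Isoniazid was the standard.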

Klebsiella pneumoniae [10] = assay: Antibacterial activity against ESBL negative Klebsiella pneumoniae C1950 assessed as inhibition of bacterial growth incubated for 24 to 48 hrs by microdilution broth method; type: functional, organism-based; details: time 24-48 hrs; how it was run: as §2
Enterococcus faecium [11] = assay: Antibacterial activity against vancomycin-resistant Enterococcus faecium assessed as inhibition of bacterial growth at 125 uM incubated for 24 to 48 hrs by microdilution broth method; type: functional, organism-based; details: time 24-48 hrs
Escherichia coli [12] = assay: Antibacterial activity against Escherichia coli A1235 assessed as inhibition of bacterial growth at 125 uM incubated for 24 to 48 hrs by microdilution broth method; type: functional, organism-based; details: time 24-48 hrs
[13] = tested on: Staphylococcus epidermidis; assay: Antibacterial activity against Staphylococcus epidermidis C1936 assessed as inhibition of bacterial growth at 125 uM incubated for 24 to 48 hrs by microdilution broth method; type: functional, organism-based; details: time 24-48 hrs
H9c2 = assay: Cytotoxicity against rat H9c2 cells assessed as cell viability incubated for 72 hrs by MTT spectrophotometric analysis; type: functional, cell-based; details: H9c2, 72 h
How it was run: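 HepG2 or rat H9c2 cells in DMEM with FBS, seeded at 10,000 cells/well. Treated 24 h later for 72 h, with 0.1% DMSO vehicle and 1% Triton X-100 as controls. MTT added (3 mg/mL solution) for 2 h at 37 °C, then cells lysed in isopropanol/0.1 M HCl/5% Triton X-100. Read at 570 nm minus 690 nm. Viability expressed as % of vehicle; IC50 derived where reached. At least four independent experiments.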

[14] = tested on: Mycobacterium tuberculosis; assay: Antimycobacterial activity against MDR clinical isolate Mycobacterium tuberculosis 8666/2010 assessed as inhibition of mycobacterial growth measured after 14 to 21 days of incubation by Sulas semisynthetic medium based assay; type: functional; details: time 14-21 day; how it was run: as §1
Enterococcus faecium [15] = assay: Antibacterial activity against vancomycin-resistant Enterococcus faecium assessed as inhibition of bacterial growth incubated for 24 to 48 hrs by microdilution broth method; type: functional, organism-based; details: time 24-48 hrs
How it was run: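 Clinical isolates, stored at −70 °C, were passaged twice on Mueller-Hinton agar. Broth microdilution in Mueller-Hinton broth, pH 7.4, with twofold serial dilutions. DMSO was at most 1% final. Inoculum 1.5 × 10⁸ CFU/mL suspension. MIC is 95% growth inhibition, read after 24 and 48 h at 36 °C.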

[16] = tested on: Mycobacterium tuberculosis; assay: Antimycobacterial activity against MDR clinical isolate Mycobacterium tuberculosis PRAHA 131 assessed as inhibition of mycobacterial growth measured after 14 to 21 days of incubation by Sulas semisynthetic medium based assay; type: functional; details: time 14-21 day; how it was run: as §1
Pseudomonas aeruginosa = assay: Antibacterial activity against multidrug-resistant Pseudomonas aeruginosa A1245 assessed as inhibition of bacterial growth at 125 uM incubated for 24 to 48 hrs by microdilution broth method; type: functional, organism-based; details: time 24-48 hrs
Klebsiella pneumoniae [17] = assay: Antibacterial activity against ESBL negative Klebsiella pneumoniae C1950 assessed as inhibition of bacterial growth at 125 uM incubated for 24 to 48 hrs by microdilution broth method; type: functional, organism-based; details: time 24-48 hrs
Klebsiella pneumoniae [18] = assay: Antibacterial activity against ESBL positive Klebsiella pneumoniae C1914 assessed as inhibition of bacterial growth incubated for 24 to 48 hrs by microdilution broth method; type: functional, organism-based; details: time 24-48 hrs; how it was run: as §2
Escherichia coli [19] = assay: Antibacterial activity against Escherichia coli A1235 assessed as inhibition of bacterial growth incubated for 24 to 48 hrs by microdilution broth method; type: functional, organism-based; details: time 24-48 hrs; how it was run: as §2
[20] = tested on: Mycobacterium tuberculosis; assay: Antimycobacterial activity against XDR clinical isolate Mycobacterium tuberculosis PRAHA 131 assessed as inhibition of mycobacterial growth measured after 14 to 21 days of incubation by Sulas semisynthetic medium based assay; type: functional; details: time 14-21 day; how it was run: as §1
[21] = tested on: Mycobacterium tuberculosis; assay: Antimycobacterial activity against XDR clinical isolate Mycobacterium tuberculosis 234/2005 assessed as inhibition of mycobacterial growth measured after 14 to 21 days of incubation by Sulas semisynthetic medium based assay; type: functional; details: time 14-21 day; how it was run: as §1
[22] = tested on: Mycobacterium tuberculosis; assay: Antimycobacterial activity against MDR clinical isolate Mycobacterium tuberculosis 7357/1998 assessed as inhibition of mycobacterial growth measured after 14 to 21 days of incubation by Sulas semisynthetic medium based assay; type: functional; details: time 14-21 day; how it was run: as §1
[23] = tested on: Mycobacterium tuberculosis; assay: Antimycobacterial activity against XDR clinical isolate Mycobacterium tuberculosis PRAHA 1 assessed as inhibition of mycobacterial growth measured after 14 to 21 days of incubation by Sulas semisynthetic medium based assay; type: functional; details: time 14-21 day; how it was run: as §1
[24] = tested on: Mycobacterium tuberculosis; assay: Antimycobacterial activity against MDR clinical isolate Mycobacterium tuberculosis PRAHA 1 assessed as inhibition of mycobacterial growth measured after 14 to 21 days of incubation by Sulas semisynthetic medium based assay; type: functional; details: time 14-21 day; how it was run: as §1

CCNc1nc(N2CCOCC2)nc2ncn(Cc3ccc4ccccc4c3)c12
MIC99 [1]: 4 µM (≈ 1.55 µg/mL)
MIC99 [2]: 1 µM (≈ 0.388 µg/mL)
MIC99 [3]: 2 µM (≈ 0.777 µg/mL)
Activity [4]: inactive
microsomal CLint at 3 µM [5]: 27 µL/min/mg
Activity (Staphylococcus aureus [6]): inactive
half-life at 3 µM [7]: 51.3 min
Activity (Staphylococcus aureus [8]): inactive
Activity (Staphylococcus aureus [9]): inactive
MIC99 (Mycobacterium kansasii): 8 µM (≈ 3.11 µg/mL)
Activity (Klebsiella pneumoniae [10]): inactive
Activity (Enterococcus faecium [11]): inactive
Activity (Escherichia coli [12]): inactive
Activity [13]: inactive
IC50 (H9c2): > 50 µM
MIC99 [14]: 2 µM (≈ 0.777 µg/mL)
Activity (Enterococcus faecium [15]): inactive
MIC99 [16]: 2 µM (≈ 0.777 µg/mL)
Activity (Pseudomonas aeruginosa): inactive
Activity (Klebsiella pneumoniae [17]): inactive
Activity (Klebsiella pneumoniae [18]): inactive
Activity (Escherichia coli [19]): inactive
MIC99 [20]: 4 µM (≈ 1.55 µg/mL)

O=c1[nH]c(N2CCSCC2)nc2ncn(Cc3ccc4ccccc4c3)c12
MIC99 [1]: 16 µM (≈ 6.04 µg/mL)
MIC99 [2]: 4 µM (≈ 1.51 µg/mL)
MIC99 [21]: 16 µM (≈ 6.04 µg/mL)
MIC99 [3]: 8 µM (≈ 3.02 µg/mL)
Activity [4]: inactive
microsomal CLint at 3 µM [5]: 127 µL/min/mg
half-life at 3 µM [7]: 10.9 min
Activity (Staphylococcus aureus [8]): inactive
MIC99 [22]: 16 µM (≈ 6.04 µg/mL)
MIC99 (Mycobacterium kansasii): 125 µM (≈ 47.2 µg/mL)
Activity (Klebsiella pneumoniae [10]): inactive
MIC99 [23]: 16 µM (≈ 6.04 µg/mL)
MIC99 [24]: 16 µM (≈ 6.04 µg/mL)
IC50 (H9c2): > 50 µM
MIC99 [14]: 8 µM (≈ 3.02 µg/mL)
Activity (Enterococcus faecium [15]): inactive
MIC99 [16]: 8 µM (≈ 3.02 µg/mL)
Activity (Klebsiella pneumoniae [18]): inactive
Activity (Escherichia coli [19]): inactive
MIC99 [20]: 16 µM (≈ 6.04 µg/mL)

CCOc1nc(N2CCOCC2)nc2ncn(Cc3ccc4ccccc4c3)c12
MIC99 [1]: 4 µM (≈ 1.56 µg/mL)
MIC99 [2]: 2 µM (≈ 0.779 µg/mL)
MIC99 [3]: 2 µM (≈ 0.779 µg/mL)
Activity [4]: inactive
microsomal CLint at 3 µM [5]: 24.4 µL/min/mg
Activity (Staphylococcus aureus [6]): inactive
half-life at 3 µM [7]: 56.8 min
Activity (Staphylococcus aureus [8]): inactive
Activity (Staphylococcus aureus [9]): inactive
MIC99 (Mycobacterium kansasii): 16 µM (≈ 6.23 µg/mL)
Activity (Klebsiella pneumoniae [10]): inactive
Activity (Enterococcus faecium [11]): inactive
Activity (Escherichia coli [12]): inactive
Activity [13]: inactive
IC50 (H9c2): > 50 µM
MIC99 [14]: 2 µM (≈ 0.779 µg/mL)
Activity (Enterococcus faecium [15]): inactive
MIC99 [16]: 2 µM (≈ 0.779 µg/mL)
Activity (Pseudomonas aeruginosa): inactive
Activity (Klebsiella pneumoniae [17]): inactive
Activity (Klebsiella pneumoniae [18]): inactive
Activity (Escherichia coli [19]): inactive
MIC99 [20]: 4 µM (≈ 1.56 µg/mL)

O=c1[nH]c(N2CCCCC2)nc2ncn(Cc3ccc4ccccc4c3)c12
MIC99 [1]: 16 µM (≈ 5.75 µg/mL)
MIC99 [2]: 4 µM (≈ 1.44 µg/mL)
MIC99 [21]: 16 µM (≈ 5.75 µg/mL)
MIC99 [3]: 8 µM (≈ 2.88 µg/mL)
Activity [4]: inactive
microsomal CLint at 3 µM [5]: 77.9 µL/min/mg
half-life at 3 µM [7]: 17.8 min
Activity (Staphylococcus aureus [8]): inactive
MIC99 [22]: 16 µM (≈ 5.75 µg/mL)
MIC99 (Mycobacterium kansasii): > 500 µM
Activity (Klebsiella pneumoniae [10]): inactive
MIC99 [23]: 16 µM (≈ 5.75 µg/mL)
MIC99 [24]: 16 µM (≈ 5.75 µg/mL)
IC50 (H9c2): > 50 µM
MIC99 [14]: 8 µM (≈ 2.88 µg/mL)
Activity (Enterococcus faecium [15]): inactive
MIC99 [16]: 8 µM (≈ 2.88 µg/mL)
Activity (Klebsiella pneumoniae [18]): inactive
Activity (Escherichia coli [19]): inactive
MIC99 [20]: 16 µM (≈ 5.75 µg/mL)

COc1nc(N2CCOCC2)nc2ncn(Cc3ccc4ccccc4c3)c12
MIC99 [1]: 16 µM (≈ 6.01 µg/mL)
MIC99 [2]: 4 µM (≈ 1.5 µg/mL)
MIC99 [21]: 16 µM (≈ 6.01 µg/mL)
MIC99 [3]: 8 µM (≈ 3 µg/mL)
Activity [4]: inactive
Activity (Staphylococcus aureus [8]): inactive
MIC99 [22]: 16 µM (≈ 6.01 µg/mL)
MIC99 (Mycobacterium kansasii): 64 µM (≈ 24 µg/mL)
Activity (Klebsiella pneumoniae [10]): inactive
MIC99 [23]: 16 µM (≈ 6.01 µg/mL)
MIC99 [24]: 16 µM (≈ 6.01 µg/mL)
IC50 (H9c2): > 50 µM
MIC99 [14]: 8 µM (≈ 3 µg/mL)
Activity (Enterococcus faecium [15]): inactive
MIC99 [16]: 8 µM (≈ 3 µg/mL)
Activity (Klebsiella pneumoniae [18]): inactive
Activity (Escherichia coli [19]): inactive
MIC99 [20]: 16 µM (≈ 6.01 µg/mL)
